From ChEMBL document CHEMBL3352245, “Discovery of a series of aryl-N-(3-(alkylamino)-5-(trifluoromethyl)phenyl)benzamides as TRPA1 antagonists” (Bioorg Med Chem Lett, 2014)
pIC50: −log10 of the molar value. ≈ marks a conversion by molar mass, not a printed value.

Key:
[1] = molecular target: Transient receptor potential cation channel subfamily A member 1 (Homo sapiens, UniProt O75762); experiment: Antagonist activity at human TRPA1 expressed in HEK293-TREx cells assessed as change in calcium level by Fluo-4NW assay; type: cell-based
Chain of Transient receptor potential cation channel subfamily A member 1 (O75762 whole entry): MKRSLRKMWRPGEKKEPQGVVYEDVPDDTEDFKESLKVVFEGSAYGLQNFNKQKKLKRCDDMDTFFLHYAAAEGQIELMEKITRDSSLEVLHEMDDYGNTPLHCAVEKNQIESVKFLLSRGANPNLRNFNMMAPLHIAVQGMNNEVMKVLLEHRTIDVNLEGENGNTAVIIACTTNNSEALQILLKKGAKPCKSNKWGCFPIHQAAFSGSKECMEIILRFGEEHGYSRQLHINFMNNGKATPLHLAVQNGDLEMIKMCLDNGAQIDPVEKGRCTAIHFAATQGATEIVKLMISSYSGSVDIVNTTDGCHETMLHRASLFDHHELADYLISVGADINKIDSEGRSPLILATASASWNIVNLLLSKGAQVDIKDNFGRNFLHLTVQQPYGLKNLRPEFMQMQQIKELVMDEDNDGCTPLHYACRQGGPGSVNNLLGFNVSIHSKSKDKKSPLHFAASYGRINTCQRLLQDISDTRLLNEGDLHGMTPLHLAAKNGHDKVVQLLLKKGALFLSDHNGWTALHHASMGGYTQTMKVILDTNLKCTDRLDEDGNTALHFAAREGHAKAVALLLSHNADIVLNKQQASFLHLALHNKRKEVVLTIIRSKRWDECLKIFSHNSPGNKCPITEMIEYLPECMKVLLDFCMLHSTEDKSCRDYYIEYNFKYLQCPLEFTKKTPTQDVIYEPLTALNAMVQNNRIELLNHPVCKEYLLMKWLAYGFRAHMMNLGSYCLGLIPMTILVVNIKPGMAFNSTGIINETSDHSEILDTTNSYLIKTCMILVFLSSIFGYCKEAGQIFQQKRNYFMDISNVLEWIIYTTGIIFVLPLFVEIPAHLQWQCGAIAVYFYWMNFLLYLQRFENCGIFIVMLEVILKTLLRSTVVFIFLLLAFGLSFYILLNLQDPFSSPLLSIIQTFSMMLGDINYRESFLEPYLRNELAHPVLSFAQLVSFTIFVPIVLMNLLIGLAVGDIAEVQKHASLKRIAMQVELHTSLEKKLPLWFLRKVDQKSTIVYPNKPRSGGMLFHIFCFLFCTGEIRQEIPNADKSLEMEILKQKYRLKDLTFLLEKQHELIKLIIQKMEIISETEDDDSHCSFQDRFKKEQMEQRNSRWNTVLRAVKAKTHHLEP
Outline: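 Human receptor; values are means of at least 2 experiments, with replicate error within 20% of value.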

[2] = Thermodynamic solubility of the compound in buffer at pH 7.4 by HPLC/UV detection method; type: physicochemical; conditions: read-out: Therm_solubility
Outline: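 Thermodynamic solubility in pH 7.4 buffer. Dissolved compound is quantified by HPLC with UV detection.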

[3] = Intrinsic clearance in human liver microsomes at 1 uM in presence of NADPH; type: ADME; conditions: read-out: CLH
Outline: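 Incubated with human liver microsomes at 1 mg/mL protein plus NADPH. Test compound at 1 μM.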

Plasma = experiment: Fraction unbound in human plasma at 10 uM by equilibrium dialysis method; type: ADME, cell-free
Outline: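 Test compound at 10 μM in human plasma. Binding is measured by equilibrium dialysis.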

[4] = Apparent permeability from apical to basolateral across human Caco2 cells at pH 7.4 at 10 uM by Transwell assay; type: ADME, cell-based; conditions: Caco-2, pH 7.4
Outline: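 Caco-2 monolayer in a Transwell format. Compound at 10 μM is applied apically and apical-to-basolateral apparent permeability is measured at pH 7.4.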

Cytochrome P450 1A2 = molecular target: T1, Cytochrome P450 1A2 (Homo sapiens, UniProt P05177); experiment: Competitive inhibition of CYP1A2 in human liver microsomes by LC-MS/MS analysis; type: ADME
T1 sequence (P05177 whole entry): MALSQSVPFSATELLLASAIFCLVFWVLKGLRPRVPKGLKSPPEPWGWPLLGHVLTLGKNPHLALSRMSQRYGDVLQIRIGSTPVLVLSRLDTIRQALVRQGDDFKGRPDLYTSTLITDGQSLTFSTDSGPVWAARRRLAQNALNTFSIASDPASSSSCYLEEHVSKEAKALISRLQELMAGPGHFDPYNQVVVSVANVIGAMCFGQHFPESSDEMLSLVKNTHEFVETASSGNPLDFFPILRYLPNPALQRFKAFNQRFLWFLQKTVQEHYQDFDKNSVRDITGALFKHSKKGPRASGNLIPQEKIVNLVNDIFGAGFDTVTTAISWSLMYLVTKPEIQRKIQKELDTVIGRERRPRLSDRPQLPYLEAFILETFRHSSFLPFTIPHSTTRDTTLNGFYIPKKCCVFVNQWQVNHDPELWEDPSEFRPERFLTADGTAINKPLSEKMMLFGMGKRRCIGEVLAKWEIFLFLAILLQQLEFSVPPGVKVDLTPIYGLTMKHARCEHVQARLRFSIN
Outline: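 Competitive inhibition screen in human liver microsomes using standard probe substrates. Metabolites are detected by LC-MS/MS. The panel also covered 2C9, 2C19, 2D6 and 3A4.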

CYP2D6 = CYP2D6 (Homo sapiens, UniProt P10635); experiment: Time-dependent inhibition of CYP2D6 in human liver microsomes at 10 uM by LC-MS/MS analysis; type: ADME
Chain of CYP2D6 (P10635 whole entry): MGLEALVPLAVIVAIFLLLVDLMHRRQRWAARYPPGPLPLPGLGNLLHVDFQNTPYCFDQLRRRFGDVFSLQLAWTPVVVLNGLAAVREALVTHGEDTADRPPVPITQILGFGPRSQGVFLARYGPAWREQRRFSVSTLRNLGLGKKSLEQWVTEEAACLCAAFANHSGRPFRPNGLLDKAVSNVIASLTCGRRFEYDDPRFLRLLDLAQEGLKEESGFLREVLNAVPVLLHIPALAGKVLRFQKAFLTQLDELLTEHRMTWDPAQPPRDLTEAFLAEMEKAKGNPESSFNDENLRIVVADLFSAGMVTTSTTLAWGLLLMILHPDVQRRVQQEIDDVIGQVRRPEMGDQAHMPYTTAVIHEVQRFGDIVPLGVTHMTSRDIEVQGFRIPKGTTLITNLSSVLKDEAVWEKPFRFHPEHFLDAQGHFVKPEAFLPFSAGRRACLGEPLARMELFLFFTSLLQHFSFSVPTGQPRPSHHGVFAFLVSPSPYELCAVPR
Outline: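 IC50-shift screen for time-dependent inhibition in human liver microsomes with test compound at 10 μM. The panel also covered 1A2, 2C9 and 3A4.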

SMILES | pIC50 [1] | also measured
CC(C)Nc1cc(NC(=O)c2c(F)cccc2F)cc(C(F)(F)F)c1 | 7.04 | solubility thermodynamic [2]: 1 µM (≈ 0.358 µg/mL); microsomal CLint at 1 µM [3]: 73 µL/min/mg; Fu (Plasma): < 1%; Papp A→B at 10 µM [4]: 6.9 ×10⁻⁶ cm/s
CCCN(C)c1cc(NC(=O)c2c(F)cccc2F)cc(C(F)(F)F)c1 | < 4.49 | 
CCCNc1cc(NC(=O)c2c(F)cccc2F)cc(C(F)(F)F)c1 | 6.96 | solubility thermodynamic [2]: 7 µM (≈ 2.51 µg/mL); microsomal CLint at 1 µM [3]: 96 µL/min/mg; Fu (Plasma): < 1%; Papp A→B at 10 µM [4]: 2.7 ×10⁻⁶ cm/s; pIC50 (Cytochrome P450 1A2): 5.82
CCCNc1cc(NC(=O)c2ccc(F)cc2)cc(C(F)(F)F)c1 | 5.85 | 
O=C(Nc1cc(NCc2ccccc2)cc(C(F)(F)F)c1)c1cccs1 | 5.54 | 
CC(C)Nc1cc(NC(=O)c2cccs2)cc(C(F)(F)F)c1 | 6.54 | 
CCCNc1cc(NC(=O)c2ccc(F)c(F)c2)cc(C(F)(F)F)c1 | 5.92 | 
CCCNc1cc(NC(=O)c2cccs2)cc(C(F)(F)F)c1 | 6.41 | 
O=C(Nc1cc(NCc2cccs2)cc(C(F)(F)F)c1)c1cccs1 | 5.57 | 
CCCNc1cc(NC(=O)c2ccccc2)cc(C(F)(F)F)c1 | 6.70 | solubility thermodynamic [2]: 8 µM (≈ 2.58 µg/mL); microsomal CLint at 1 µM [3]: 154 µL/min/mg; Fu (Plasma): < 1%; Papp A→B at 10 µM [4]: 6.2 ×10⁻⁶ cm/s; pIC50 (Cytochrome P450 1A2): 6.85; inhibition at 10 µM (CYP2D6): 35%
CC(C)CNc1cc(NC(=O)c2cccs2)cc(C(F)(F)F)c1 | 6.10 | 
CCCNc1cc(NC(=O)c2ccccn2)cc(C(F)(F)F)c1 | < 4.49 | 
O=C(Nc1cc(NCCc2ccccc2)cc(C(F)(F)F)c1)c1cccs1 | 5.41 | 
CCNc1cc(NC(=O)c2c(F)cccc2F)cc(C(F)(F)F)c1 | 7.13 | solubility thermodynamic [2]: 5 µM (≈ 1.72 µg/mL); microsomal CLint at 1 µM [3]: 115 µL/min/mg; Fu (Plasma): < 1%
CCCNc1cc(C)cc(NC(=O)c2c(F)cccc2F)c1 | 5.72 | 
COC(=O)Nc1cc(NC(=O)c2cccs2)cc(C(F)(F)F)c1 | 5.64 | 
CCCNc1cc(NC(=O)c2ccncc2)cc(C(F)(F)F)c1 | 5.59 | 
CC(C)C(C)Nc1cc(NC(=O)c2cccs2)cc(C(F)(F)F)c1 (stereo not given) | 5.89 | 
CCCN(CCC)c1cc(NC(=O)c2cccs2)cc(C(F)(F)F)c1 | < 4.49 | 
CCCOc1cc(NC(=O)c2c(F)cccc2F)cc(C(F)(F)F)c1 | < 4.49 | 
CCCNc1cc(N)cc(C(F)(F)F)c1 | < 4.49 | 
CCCNc1cc(NC(=O)c2cccnc2)cc(C(F)(F)F)c1 | 6.03 | 
